One experiment concerns the target rat βarr2 (Rattus norvegicus, UniProt P29067). The experiment is described as follows: Isothermal titration calorimetry of C7pp binding to full-length βarr2. The note with it: 298 K, 20 mM Tris-HCl pH 8.0, 200 mM NaCl. A digest of the protocol: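 Rat βarr2 (1–410 WT), expressed in E. coli BL21(DE3)pLysS, in 20 mM Tris-HCl pH 8.0, 200 mM NaCl at 100 μM or 30 μM in the cell, degassed at 295 K. Titration at 298 K: 2.5 μL of C7pp ([…] syringe solution) injected every 200 s with gentle stirring. Binding constant and stoichiometry fitted from the titration curve; n = 3 independent experiments.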

Another experiment has as its system βarr2. The experiment is described as follows: HDX-MS profile of βarr2 upon C7pp binding. Also on record: species or system Rattus norvegicus. The conditions noted are these: 100 μM βarr2, 500 μM peptide, 1 h at room temperature.
The test system of experiment [1] is truncated version of βarr2. Nature of the experiment: HDX-MS profile of truncated βarr2 upon co-incubation with C7pp. Also on record: species or system Rattus norvegicus. The note with it: truncated βarr2 lacking residues 357–410; data not shown.
For experiment [2], the target named is Rattus norvegicus wild-type β-arrestin 2 (βarr2 1-410) (Rattus norvegicus) (UniProt P29067). The experiment is described as follows: ITC.

Where a SMILES comes first, the peptide text is derived from it. [ ]: non-standard residue; d: D form. pT = C[C@@H](OP(=O)(O)O)[C@H](N)C(=O)O; pS = N[C@@H](COP(=O)(O)O)C(=O)O

These results are taken from PMC7116037 (Structure (London, England : 1993), 2020).

Rattus norvegicus wild-type β-arrestin 2 (βarr2 1-410) (Rattus norvegicus), sequence (P29067 whole entry): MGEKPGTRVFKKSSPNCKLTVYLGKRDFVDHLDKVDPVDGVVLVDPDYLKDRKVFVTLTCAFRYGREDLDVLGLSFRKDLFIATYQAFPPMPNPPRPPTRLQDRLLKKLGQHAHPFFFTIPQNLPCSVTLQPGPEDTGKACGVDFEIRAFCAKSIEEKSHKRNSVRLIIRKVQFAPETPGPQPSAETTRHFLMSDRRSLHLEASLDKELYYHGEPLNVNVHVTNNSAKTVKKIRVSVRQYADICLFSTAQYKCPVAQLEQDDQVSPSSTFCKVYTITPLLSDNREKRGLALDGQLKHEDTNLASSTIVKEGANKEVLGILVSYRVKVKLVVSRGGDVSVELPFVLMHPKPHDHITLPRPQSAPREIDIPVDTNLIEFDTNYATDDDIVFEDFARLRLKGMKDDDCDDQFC
rat βarr2, sequence (P29067 whole entry): as above

As for `CC[C@H](C)[C@H](N)C(=O)N[C@@H](Cc1ccccc1)C(=O)N[C@@H](CCCCN)C(=O)N[C@@H](Cc1ccc(O)cc1)C(=O)N[C@@H](COP(=O)(O)O)C(=O)N[C@@H](C)C(=O)N[C@@H](CCCCN)C(=O)N[C@H](C(=O)NCC(=O)N[C@@H](CC(C)C)C(=O)N[C@H](C(=O)N[C@@H](CCCCN)C(=O)N[C@@H](CC(C)C)C(=O)N[C@H](C(=O)N[C@@H](CC(=O)O)C(=O)O)[C@@H](C)CC)[C@@H](C)OP(=O)(O)O)[C@@H](C)OP(=O)(O)O` [C7pp] (H-IFKY[pS]AK[pT]GL[pT]KLID-OH; N-terminus and C-terminus assumed), the “binding behaviour (ITC)” value on rat βarr2 was “monophasic binding with βarr2”. In addition, the “HDX-MS: helix formation in the finger loop” value in the experiment with βarr2 is reported as “did not indicate a helix formation in the finger loop”. Further, the “HDX profile of truncated βarr2 upon co-incubation” value in experiment [1] is given as “did not change upon co-incubation with C7pp”.

CXCR7 phosphopeptide (C7pp) came in with a Kd in experiment [2] of 3.08 µM.

What is called Kd is the free concentration of one partner at which half of the binding sites on the other are occupied at equilibrium, for simple one-to-one binding. High values mean a looser complex, low ones a tighter complex.
